This is a sample that favours compounds with a hit; in the whole collection about 4.3% have one here.
Yeast superoxide – lowers age-related superoxide in aged yeast cells; S. cerevisiae aged cells, superoxide DHE fluorescence; stronger effect = lower value; superoxide response (% of plate mean), % at 10 µM; 330,000 tested, 0.18% active; AID 2690;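 active = superoxide response under a set limit, about three screen SD below normal, cut at about 65% in these data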;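 also: yeast aged for seven days with compound at 30 °C before DHE staining; 100% = average MFI of all compound-treated wells on the plate with controls excluded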
Lipid droplet – modulators of hepatic lipid droplet formation. AID 1656. AML12 mouse hepatocytes, oleate lipid droplets, BODIPY imaging. inhibition, % at 6.5 µM. 240,000 tested, 0.4% active;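 active = lipid droplet intensity inhibited by at least 50%, with more than 500 cells counted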
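Technique: fluorescence imaging, 20x objective, two fields per well / Assay system: AML12 hepatocytes (mouse) / Measure: % inhibition of lipid droplet signal / Doses: 6.5 µM single-point dosing / Incubation: overnight exposure / Reagent: 100 µM oleic acid challenge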
SR-BI DiI-HDL act – enhances SR-BI lipid uptake from DiI-HDL; CHO ldlA[mSR-BI] cells, DiI-HDL uptake fluorescence, 3 h; 100 = double the neutral-control signal; 320,000 tested, 0.096% active; AID 504775; activation, % at 12.5 µM;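 active = mean replicate activation of at least 60% and every replicate at or above 60%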;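 also: 0% = median plate neutral-control signal and 100% = twice that signal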
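Assay system: CHO ldlA[mSR-BI] cells, LDL receptor-null, SR-BI overexpressing; medium: Ham's F12 with 0.5% BSA, HEPES 25 mM, pH 7.4; also added: DiI-HDL 10 µg/mL; timing: 3 h uptake period with compound, 37 °C; signal: DiI fluorescence, bottom read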
SR-BI DiI inh – mouse SR-BI HDL lipid transfer inhibition; Q61009; ldlA[mSR-BI] CHO cells, DiI-HDL uptake fluorescence, 3 h; inhibition, % at 12.5 µM; 320,000 tested, 0.96% active; AID 488896;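 active = mean replicate inhibition of at least 70% and a set share of replicates each scoring 70 or more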;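 also: 0% = median of neutral control wells and 100% = median of positive control wells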
AHR activator – activates the human aryl hydrocarbon receptor; P35869; AHR-responsive luciferase reporter cells, luminescence; activation, % at 5 µM; 320,000 tested, 2.5% active; AID 2796; in the data active = activation above about 47%;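 also: 0% = vehicle wells and 100% = reference agonist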
Target sequence (P35869 whole entry, looked up): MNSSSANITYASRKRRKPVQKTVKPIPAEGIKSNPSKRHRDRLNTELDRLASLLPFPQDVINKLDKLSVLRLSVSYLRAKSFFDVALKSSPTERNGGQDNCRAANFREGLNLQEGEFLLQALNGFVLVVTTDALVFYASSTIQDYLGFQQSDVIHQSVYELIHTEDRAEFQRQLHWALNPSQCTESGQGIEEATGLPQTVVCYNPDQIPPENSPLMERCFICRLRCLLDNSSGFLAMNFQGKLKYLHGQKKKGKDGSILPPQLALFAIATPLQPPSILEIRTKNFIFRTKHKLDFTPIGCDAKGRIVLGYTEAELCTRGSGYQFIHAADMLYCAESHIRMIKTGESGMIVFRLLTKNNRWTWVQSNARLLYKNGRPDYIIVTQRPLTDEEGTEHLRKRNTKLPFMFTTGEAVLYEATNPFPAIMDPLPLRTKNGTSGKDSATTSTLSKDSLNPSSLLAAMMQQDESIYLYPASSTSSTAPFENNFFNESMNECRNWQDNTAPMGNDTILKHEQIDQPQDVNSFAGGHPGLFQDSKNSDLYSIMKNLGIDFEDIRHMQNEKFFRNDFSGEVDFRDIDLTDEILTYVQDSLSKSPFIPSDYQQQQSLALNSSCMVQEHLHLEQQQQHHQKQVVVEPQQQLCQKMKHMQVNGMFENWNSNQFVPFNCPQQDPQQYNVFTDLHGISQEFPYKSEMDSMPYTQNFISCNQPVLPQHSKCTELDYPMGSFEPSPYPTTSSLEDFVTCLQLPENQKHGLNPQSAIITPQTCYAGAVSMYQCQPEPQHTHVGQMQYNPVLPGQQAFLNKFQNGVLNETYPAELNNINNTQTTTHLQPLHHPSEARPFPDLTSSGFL
SMARCA2 act – activators of SMARCA2 function | MG213 cells, MMTV-luciferase reporter, dexamethasone, overnight | activation, % at 9.1 µM | 370,000 tested, 1% active; in the data active = activation above about 7.8%;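 also: 0% = vehicle wells and 100% = reference activator wells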
SMARCA2 act conf – SMARCA2 activation, confirmation screen; shares compounds with SMARCA2 act; MG213 cells, MMTV-luciferase with dexamethasone, luminescence, overnight; MG213 cells expressing E1A, Rb sequestered; DMSO wells 0%, reference activator 100%; activation, % at 9.1 µM; 3,500 tested, 30% active;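 active = activation above its plate's cutoff, the mean activation of tested wells plus 3 SD, cut at about 7.9% in these data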
GAL4-VP16 Luc – counter-screen for SMARCA2 activators: GAL4-VP16 luciferase reporter activation | shares compounds with SMARCA2 act | HEK293 GAL4-VP16 pG5luc reporter, luciferase luminescence; scaled: DMSO wells 0%, SAHA wells 100% | 3,500 tested, 41% active | activation, % at 9.1 µM;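 active = activation above the solvent-only control well mean plus 3 SD, averaged across control plates, cut at about 5.2% in these data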
* marks the source's active call; other numbers are inactive results; . = no result given.

SMILES	Yeast superoxide	Lipid droplet	SR-BI DiI-HDL act	SR-BI DiI inh	AHR activator	SMARCA2 act	SMARCA2 act conf	GAL4-VP16 Luc
CCCN1/C(=C2/SC(=S)N(CC)C2=O)C=Cc2ccccc21	116.9	9.0	-26.7	26.7	-1.8	1.7	.	.
Nc1nnnn1/N=C/c1ccc(O)cc1	102.1	14.4	0.3	-0.3	-1.3	-0.5	.	.
COc1ccc(C2=NOC(C(=O)Nc3cc(Br)ccc3O)C2)cc1OC (stereo unspecified)	110.5	-8.8	10.7	-10.6	4.7	8.6*	-0.1	-0.9
COc1cc(/C=N/NC(=O)c2nonc2C)ccc1O	106.6	29.4	18.6	-18.6	17.4	9.4*	5.9	-0.1
C=CCn1c(O)c(C2=c3ccccc3=NC2=O)sc1=Nc1ccc(O)cc1	109.4	-39.9	-9.9	9.9	17.0	9.6*	-1.9	-1.1
CC(=O)Nc1ccc2nc(-c3ccccc3)cn2c1	118.5	9.4	4.7	-4.7	10.7	8.8*	9.4*	7.6*
c1ccc2c(c1)-c1nc3ccccc3cc1C2N1CCCCC1 (stereo unspecified)	.	.	.	.	.	4.8	.	.
O=C(N/N=C/c1ccccc1C(=O)O)c1cccc(S(=O)(=O)N2CCOCC2)c1	110.5	.	-0.8	0.8	3.3	-1.9	.	.
O=C(NC1CC1)C1CCN(c2ncccn2)CC1	96.1	20.0	20.1	-20.1	-0.1	9.2*	-1.3	0.2
Cc1ccsc1/C=N/n1c(-c2ccncc2)n[nH]c1=S	94.2	9.2	8.2	-8.2	12.6	-0.6	.	.
CC1(C)CC(=O)C(N=Nc2ccc(Br)cc2)=C(O)C1	91.4	23.3	.	.	1.4	8.3*	10.6*	3.9
COC(=O)C1=C(C)N(Cc2cccc(C(F)(F)F)c2)C(=NCc2cc(OC)c(OC)c(OC)c2)NC1c1ccccc1C(F)(F)F (stereo unspecified)	.	.	.	.	.	-0.4	.	.
CN(CCCNC(=O)CCCOc1cc(=O)n(C)c2ccccc12)Cc1ccccc1	83.8	22.4	8.1	-8.1	0.0	9.6*	1.7	3.0
COC(=O)c1cc2c(c3c4cc(F)ccc4n(S(=O)(=O)c4cccc(C)c4)c13)C(=O)N(Cc1ccco1)C2	.	.	.	.	.	2.9	.	.
O=C(Nc1ccc(NC(=O)c2cccs2)cc1)c1cccs1	108.8	14.9	7.2	-7.2	-11.0	4.3	.	.
OCCC(N1CCOCC1)C(O)(c1ccccc1)c1ccccc1 (stereo unspecified)	.	.	.	.	.	1.0	.	.
CCN(CC)C(=O)CC[C@@H]1CC[C@]2(CCCN(S(=O)(=O)c3ccccc3)C2)O1	.	.	.	.	.	-4.2	.	.
CNc1nc(N)c([N+](=O)[O-])c(Nc2cccc(Cl)c2)n1	114.6	2.5	.	.	58.4*	8.3*	4.7	1.7
O=C(/C=C/c1cccs1)Nc1cccc(NC(=O)/C=C/c2cccs2)n1	98.4	-2.6	-52.7	52.7	24.9	-1.4	.	.
NS(=O)(=O)c1ccc(N/N=C/c2ccc(C(=O)O)cc2)c([N+](=O)[O-])c1	96.9	24.3	7.3	-7.3	3.2	2.9	.	.
Cn1cccc1C(=O)OCc1cc(-c2ccco2)on1	92.6	.	-9.2	9.2	-0.8	8.4*	3.9	5.4*
Cc1ccc(C(=O)N/N=C2\CCc3ccccc32)c(C)c1	105.5	48.8	9.0	-9.0	40.8	8.5*	7.2	11.0*
CCCc1nc(N2CCOCC2)c(C#N)c2c1CCCC2	102.2	1.4	8.1	-8.1	3.2	-2.1	.	.
C=CCN1C(=O)[C@@H](CC(=O)NCc2cccc3ccccc23)[C@]2(C(=O)OC)CCCCC=C12	.	.	.	.	.	-3.6	.	.
O=C(OCc1c(-c2ccccc2)ncc2ccccc12)N1CCOCC1	83.5	.	11.7	-11.7	0.1	9.6*	7.3	1.9
SMILES	Yeast superoxide	Lipid droplet	SR-BI DiI-HDL act	SR-BI DiI inh	AHR activator	SMARCA2 act	SMARCA2 act conf	GAL4-VP16 Luc
COc1ccc(/C(O)=C2/C(=O)C(=O)N(c3ccccn3)C2c2ccc(F)cc2)cc1 (stereo unspecified)	93.6	3.6	-5.8	5.8	.	11.3*	1.0	2.1
COC(=O)[C@]12C[C@H](CC(=O)NCCCCc3ccccc3)C(=O)N(Cc3ccco3)C1=C[C@H](C(C)(C)C)O[C@@H]2C	.	.	.	.	.	-5.1	.	.
O=C1c2ccccc2NC(c2ccc3c(c2)OCCO3)N1c1ccc2c(c1)OCCO2 (stereo unspecified)	93.7	.	6.9	-6.9	2.2	2.7	.	.
CC(C)(C)OC(=O)NCc1cc(F)ccc1/C=C/S(=O)(=O)NCc1ccc(F)cc1	.	.	.	.	.	-1.9	.	.
CCCC(=O)Nc1nnc(-c2ccc3c(c2)OCCO3)o1	100.8	4.5	-5.3	5.3	14.1	10.3*	6.1	4.2
COc1ccccc1NS(=O)(=O)c1cc(NC(=O)c2[nH]c(C)c(C(C)=O)c2C)ccc1N1CCOCC1	107.2	-15.2	-21.8	21.8	34.0	9.9*	10.5*	6.0*
CCCCCN1CCCCC(NC(=O)c2ccccc2OC)C1=O (stereo unspecified)	.	.	.	.	.	0.7	.	.
Cc1ccccc1C(=O)NNC(=O)c1ccoc1C	145.4	.	3.4	-3.4	-0.8	-1.9	.	.
O=C(NCCc1ccc(F)cc1)c1cc2ccccn2n1	.	.	.	.	.	16.5*	4.4	7.3*
Cc1ccc2c(c1)Cc1nc3ccccc3nc1-2	71.1	-5.8	2.5	-2.5	25.3	7.2	.	.
CCCN1CCN(CCCNC(=O)c2ccc3nc(N4CCCCC4)sc3c2)CC1	89.8	0.0	5.6	-5.6	12.6	13.5*	13.6*	13.0*
O=C(N/N=C/c1ccccc1F)c1csc2c1CCCC2	98.4	.	-33.4	33.4	0.1	12.0*	8.6*	10.0*
CCCCNC(=O)C1CCN(Cc2ccc(OCc3ccccc3)c(OC)c2)CC1	96.2	-19.5	-26.9	27.0	2.8	9.4*	2.5	6.2*
CSc1ccccc1-c1nnc(-c2ccccc2)o1	111.9	-0.9	-18.8	18.8	39.8	7.0	.	.
COc1ccc2c(c1)oc(=O)c1cc(OC)ccc12	118.8	27.0	-15.0	15.0	0.0	9.1*	19.8*	6.5*
CCCCOC(=O)Nc1ccc(N2CCOCC2)cc1	120.8	0.5	.	.	5.3	10.5*	9.8*	5.7*
CC(C)CC(=O)c1c(O)cc(O)c2c1OC1=C(C(=O)C(C)(C)C(=O)C1(C)C)C2CC(C)C (stereo unspecified)	.	.	.	.	.	-6.0	.	.
COCc1[nH]nc2c1C(c1ccc3c(c1)OCO3)N(c1ccc(OC)cc1)C2=O (stereo unspecified)	.	.	.	.	.	-6.8	.	.
Fc1cccc(Cl)c1CSc1nnc2ccccn12	90.1	3.0	15.9	-15.9	1.6	8.6*	7.5	3.1
C[C@@H]1CN([C@H](C)CO)C(=O)c2cc(NC(=O)Nc3ccc(C(F)(F)F)cc3)ccc2O[C@H]1CN(C)Cc1ccc(Cl)c(Cl)c1	90.8	.	53.4	-53.4	1.1	4.2	.	.
Cc1ccc(Nc2nc(COC(=O)COc3ccc(C=O)cc3)cs2)cc1	92.1	-8.5	31.5	-31.5	7.9	9.8*	8.1*	9.0*
Cc1ccc2c(c1)cc(CN(Cc1ccco1)C(=O)N1CCOCC1)c1nnnn12	88.7	5.1	-1.9	1.9	3.0	8.6*	12.0*	3.3
COc1ccc(C(=O)OCCN2CCN(C3CN(Cc4cn(Cc5cccc(F)c5)nn4)S(=O)(=O)C3)CC2)cc1OC (stereo unspecified)	.	.	.	.	.	-1.6	.	.
CC(c1ccccc1)n1cc(C(=O)NCCCN2CCCC2)nn1 (stereo unspecified)	.	.	.	.	.	-0.8	.	.

Screening data: PubChem BioAssay, several laboratories
